Experimental findings from ChEMBL document CHEMBL2401649, “Cyclic enkephalins with a diversely substituted guanidine bridge or a thiourea bridge: synthesis, biological and structural evaluations” (J Med Chem, 2013) are described below.

In experiment [1] the target is Kappa-type opioid receptor (Cavia porcellus, UniProt P41144). Kind of experiment: Displacement of [3H]-U69,593 from kappa opioid receptor in guinea pig brain membranes after 2 hrs by liquid scintillation counting analysis. It counts as cell membranes, Membrane. In a few lines:
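Guinea pig brain membranes incubated 2 h at 0 °C with 0.80 nM [3H]U69,593 plus competitor. IC50 taken from log-dose displacement curves.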

The species entered for a further experiment is Rattus norvegicus. Description: Selectivity ratio of Ki for delta opioid receptor in Wistar rat brain membranes to Ki for mu opioid receptor in Wistar rat brain membranes. The class given is cell membranes. The conditions noted are these: Membrane.
Experiment [2] concerns the target T1, Mu-type opioid receptor (Rattus norvegicus, UniProt P33535). Description: Displacement of [3H]-DAMGO from mu opioid receptor in Wistar rat brain membranes after 45 mins by liquid scintillation counting analysis. It counts as cell membranes, Membrane.
The target in experiment [3] is Delta-type opioid receptor (Rattus norvegicus, UniProt P33533). Description: Displacement of [3H]-DIDI from delta opioid receptor in Wistar rat brain membranes after 45 mins by liquid scintillation counting analysis. The class given is cell membranes, Membrane.
In experiment [4] the target is T1, Mu-type opioid receptor. Kind of experiment: Agonist activity at mu opioid receptor in rat brain membranes assessed as stimulation of [35S]GTPgammaS binding after 60 mins in presence of GDP. The conditions noted are these: for pEC50: read-out: EC50; for EC50: read-out: pEC50 (converted). It counts as functional, cell membranes.
For experiment [5], the target named is Mu-type opioid receptor (Cavia porcellus, UniProt P97266). Kind of experiment: Agonist activity at mu opioid receptor in guinea pig ileum. The class given is tissue-based. Summed up:
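Isolated guinea pig ileum (MOR) and mouse vas deferens (DOR) bioassays; Leu-enkephalin dose-response curve run as standard on each preparation, test IC50 values normalized to it.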

pEC50, pIC50, pKi: −log10 of the molar value.

T1 sequence (P33535 whole entry): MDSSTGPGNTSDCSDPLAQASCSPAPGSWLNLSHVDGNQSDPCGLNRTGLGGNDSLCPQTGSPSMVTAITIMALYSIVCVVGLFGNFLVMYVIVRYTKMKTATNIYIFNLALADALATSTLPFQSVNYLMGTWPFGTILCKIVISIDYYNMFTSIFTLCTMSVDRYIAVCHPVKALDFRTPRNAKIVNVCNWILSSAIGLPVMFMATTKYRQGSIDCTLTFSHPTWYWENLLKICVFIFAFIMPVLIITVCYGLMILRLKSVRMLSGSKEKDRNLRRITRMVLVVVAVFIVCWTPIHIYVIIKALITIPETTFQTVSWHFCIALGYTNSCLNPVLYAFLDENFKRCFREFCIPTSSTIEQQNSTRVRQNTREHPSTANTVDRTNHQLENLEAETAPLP
Delta-type opioid receptor, sequence (P33533 whole entry): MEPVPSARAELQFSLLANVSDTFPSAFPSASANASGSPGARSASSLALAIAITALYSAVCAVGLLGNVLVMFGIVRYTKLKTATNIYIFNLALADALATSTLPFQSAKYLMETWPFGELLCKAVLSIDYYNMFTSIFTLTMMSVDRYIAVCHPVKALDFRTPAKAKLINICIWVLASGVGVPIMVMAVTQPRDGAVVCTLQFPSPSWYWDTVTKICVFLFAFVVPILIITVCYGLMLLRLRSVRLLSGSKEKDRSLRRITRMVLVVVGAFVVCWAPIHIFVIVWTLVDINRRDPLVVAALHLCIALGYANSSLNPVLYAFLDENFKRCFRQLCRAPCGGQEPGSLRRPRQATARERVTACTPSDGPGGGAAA
Kappa-type opioid receptor, sequence (P41144 whole entry): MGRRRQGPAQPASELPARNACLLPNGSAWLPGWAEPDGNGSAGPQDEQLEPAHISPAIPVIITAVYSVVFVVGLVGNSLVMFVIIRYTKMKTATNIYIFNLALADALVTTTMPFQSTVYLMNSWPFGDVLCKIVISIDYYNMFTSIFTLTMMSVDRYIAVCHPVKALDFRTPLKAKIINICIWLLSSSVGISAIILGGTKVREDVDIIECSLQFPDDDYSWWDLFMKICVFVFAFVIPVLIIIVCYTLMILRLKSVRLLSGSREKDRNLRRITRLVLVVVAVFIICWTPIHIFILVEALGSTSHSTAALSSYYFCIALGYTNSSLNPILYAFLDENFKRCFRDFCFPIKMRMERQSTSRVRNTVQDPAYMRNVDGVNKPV
Mu-type opioid receptor (Cavia porcellus, UniProt P97266), sequence (P97266 whole entry): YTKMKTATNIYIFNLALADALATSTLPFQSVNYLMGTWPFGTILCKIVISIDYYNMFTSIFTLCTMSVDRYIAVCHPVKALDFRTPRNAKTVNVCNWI

On to `C/N=C1/NCCC[C@@H](C(N)=O)NC(=O)[C@H](CC(C)C)NC(=O)[C@H](Cc2ccccc2)NC(=O)CNC(=O)[C@H](NC(=O)[C@@H](N)Cc2ccc(O)cc2)CCCN1`, for which the pKi in experiment [1] is under 6.52; at Mu-type opioid receptor [2] it was 7.75; in experiment [3], 6.73. Further, in the experiment filed under Rattus norvegicus, the Ratio Ki was found to be 10.3. Also, the results for the negative logarithm of the IC50 (pIC50) (on Mu-type opioid receptor [2]; in experiment [3]) were 7.62 and 6.61, respectively. Besides, on Mu-type opioid receptor [4], the negative logarithm of the EC50 (pEC50) was 5.91.

As to `CC(C)C[C@@H]1NC(=O)[C@H](Cc2ccccc2)NC(=O)CNC(=O)[C@H](NC(=O)[C@@H](N)Cc2ccc(O)cc2)CCCN/C(N2CCCC2)=N\CCC[C@@H](C(N)=O)NC1=O`, the Ratio Ki in the experiment filed under Rattus norvegicus was 3.6. On Mu-type opioid receptor [2], this molecule gave a pIC50 of 6.63 and a pKi of 6.76. For the same molecule, in experiment [3], the pIC50 is 6.08 and the negative logarithm of the Ki (pKi) was 6.20. For the same molecule, on Mu-type opioid receptor [4], the negative-log EC50 (pEC50) was 5.10 and the EC50 was 8130 nM.

On to `NC(=O)[C@@H]1CNC(=S)NC[C@@H](NC(=O)[C@@H](N)Cc2ccc(O)cc2)C(=O)NCC(=O)N[C@@H](Cc2ccccc2)C(=O)N1` (stereo in doubt; 7a), for which, on Mu-type opioid receptor [5], the negative-log IC50 (pIC50) is 8.75.

On to `CN/C1=N/C[C@@H](C(N)=O)NC(=O)[C@H](Cc2ccccc2)NC(=O)CNC(=O)[C@H](NC(=O)[C@@H](N)Cc2ccc(O)cc2)CN1` (stereo in doubt; 10b), for which, on Mu-type opioid receptor [4], the EC50 is 1620 nM.

In the case of `CN/C1=N/C[C@@H](C(N)=O)NC(=O)[C@H](Cc2ccccc2)NC(=O)CNC(=O)[C@H](NC(=O)[C@@H](N)Cc2ccc(O)cc2)CN1` (stereo in doubt; 10a), the EC50 at Mu-type opioid receptor [4] was 282 nM.

Take `CC(C)C[C@@H]1NC(=O)[C@H](Cc2ccccc2)NC(=O)CNC(=O)[C@H](NC(=O)[C@@H](N)Cc2ccc(O)cc2)CCCNC(=S)NCCC[C@@H](C(N)=O)NC1=O`: the Ratio Ki in the experiment listed under Rattus norvegicus was determined as 8.3. Further, at Mu-type opioid receptor [2], the negative-log IC50 (pIC50) was 7.91 and the pKi was 8.04. In experiment [3], this molecule had a pIC50 of 7.01 and a negative-log Ki (pKi) of 7.12. Besides, at Mu-type opioid receptor [4], the pEC50 is 6.23 and the EC50 is 603 nM.

Molecule `NC(=O)[C@@H]1C/N=C(/N2CCCC2)NC[C@@H](NC(=O)[C@@H](N)Cc2ccc(O)cc2)C(=O)NCC(=O)N[C@@H](Cc2ccccc2)C(=O)N1` (stereo in doubt; 13b) gave a pKi in experiment [1] of under 6.30. Further, the EC50 at Mu-type opioid receptor [4] is 2820 nM.

Turning to `CS/C1=N/CCC[C@@H](C(N)=O)NC(=O)[C@H](CC(C)C)NC(=O)[C@H](Cc2ccccc2)NC(=O)CNC(=O)[C@H](NC(=O)[C@@H](N)Cc2ccc(O)cc2)CCCN1`, in the experiment filed under Rattus norvegicus, the Ratio Ki is 9.1. Besides, on Mu-type opioid receptor [2], the negative-log IC50 (pIC50) was 7.54 and the pKi was 7.68. In experiment [3], this molecule had a pIC50 of 6.60 and a negative logarithm of the Ki (pKi) of 6.72. Besides, at Mu-type opioid receptor [4], the pEC50 is 6.19 and the EC50 is 661 nM.

`NC(=O)[C@@H]1C/N=C(/N2CCCCC2)NC[C@@H](NC(=O)[C@@H](N)Cc2ccc(O)cc2)C(=O)NCC(=O)N[C@@H](Cc2ccccc2)C(=O)N1` (stereo in doubt; 14b) had a pIC50 in experiment [3] of 5.31. Moreover, at Mu-type opioid receptor [4], the EC50 was 4170 nM.

In experiment [1], `NC(=O)[C@@H]1C/N=C(/N2CCCC2)NC[C@@H](NC(=O)[C@@H](N)Cc2ccc(O)cc2)C(=O)NCC(=O)N[C@@H](Cc2ccccc2)C(=O)N1` (stereo in doubt; 13a) gave a negative-log Ki (pKi) of under 6.30. Besides, the EC50 on Mu-type opioid receptor [4] is 1070 nM.

For `CC(C)C[C@@H]1NC(=O)[C@H](Cc2ccccc2)NC(=O)CNC(=O)[C@H](NC(=O)[C@@H](N)Cc2ccc(O)cc2)CCCN/C(N)=N\CCC[C@@H](C(N)=O)NC1=O`, the negative logarithm of the Ki (pKi) in experiment [1] was under 6.30; at Mu-type opioid receptor [2], 7.74; in experiment [3] it was 6.97. Further, in the experiment filed under Rattus norvegicus, the Ratio Ki was determined as 5.9. Also, the pIC50 on Mu-type opioid receptor [2] is 7.60; in experiment [3] it was 6.84. In addition, the pEC50 on Mu-type opioid receptor [4] is 5.52.

With `NC(=O)[C@@H]1C/N=C(/N2CCCC2)NC[C@@H](NC(=O)[C@@H](N)Cc2ccc(O)cc2)C(=O)NCC(=O)N[C@@H](Cc2ccccc2)C(=O)N1` (stereo in doubt; 13c), in experiment [1], the negative-log Ki (pKi) is under 6.30. Further, on Mu-type opioid receptor [4], the EC50 was 4790 nM.

The molecule `CC(C)C[C@@H]1NC(=O)[C@H](Cc2ccccc2)NC(=O)CNC(=O)[C@H](NC(=O)[C@@H](N)Cc2ccc(O)cc2)CCCN/C(N(C)C)=N\CCC[C@@H](C(N)=O)NC1=O` had a negative logarithm of the Ki (pKi) in experiment [1] of under 6.30. For the same molecule, the Ratio Ki in the experiment filed under Rattus norvegicus amounted to 10.2. At Mu-type opioid receptor [2], this molecule gave a negative-log IC50 (pIC50) of 7.71 and a pKi of 7.84. In addition, in experiment [3], the pIC50 was 6.71 and the pKi was 6.84. On Mu-type opioid receptor [4], the negative-log EC50 (pEC50) is 5.82 and the EC50 is 1550 nM.

Regarding `NC(=O)[C@@H]1C/N=C(/N2CCCCC2)NC[C@@H](NC(=O)[C@@H](N)Cc2ccc(O)cc2)C(=O)NCC(=O)N[C@@H](Cc2ccccc2)C(=O)N1` (stereo in doubt; 14a), at Mu-type opioid receptor [5], the pIC50 is 6.40. Besides, the EC50 at Mu-type opioid receptor [4] was 1450 nM.

With `CN(C)/C1=N/C[C@@H](C(N)=O)NC(=O)[C@H](Cc2ccccc2)NC(=O)CNC(=O)[C@H](NC(=O)[C@@H](N)Cc2ccc(O)cc2)CN1`, on Mu-type opioid receptor [4], the pEC50 was 5.74.

For the molecule `NC(=O)[C@@H]1C/N=C(/N2CCCCC2)NC[C@@H](NC(=O)[C@@H](N)Cc2ccc(O)cc2)C(=O)NCC(=O)N[C@@H](Cc2ccccc2)C(=O)N1` (stereo in doubt; 14c), the pKi in experiment [3] is 5.46. Further, at Mu-type opioid receptor [4], the EC50 is 7590 nM.
